Assay results pooled from the literature.
MAP3K21: Mitogen-activated protein kinase kinase kinase 21 (MAP3K21, Homo sapiens, UniProt Q5TCX8)
STK32A: Serine/threonine-protein kinase 32A (STK32A, Homo sapiens, UniProt Q8WU08)
ache: Acetylcholinesterase (ache, Electrophorus electricus, UniProt O42275)
STK17B: Serine/threonine-protein kinase 17B (STK17B, Homo sapiens, UniProt O94768)
S1PR1: Sphingosine 1-phosphate receptor 1 (S1PR1, Homo sapiens, UniProt P21453)

For CC(C)(C)c1nc(-c2cccc(NS(=O)(=O)c3c(F)cccc3F)c2F)c(-c2ccnc(N)n2)s1, the remaining activity was 92% (MAP3K21; enzyme activity, inhibitor, radiometric; 1 µM).
Cn1c2c(c3ccc(Cl)c(Cl)c31)C(C#N)C(C)(C)NC2=O (stereo not shown) has a ΔTm of -0.1 °C (STK32A; thermal stability, DSF; 10 µM).
With COc1cc2c(cc1OC)C(=O)N(Cc1ccc(F)nc1)C2 the inhibition was -1.57% (ache; enzyme activity, inhibitor; 1 µM).
O[C@@H]1[C@H](O)CO[C@H]1n1cnc2c(NCc3cccc(Cl)c3)ncnc21 gave an inhibition of 35% (Adenosine receptor A1 (ADORA1, Homo sapiens, UniProt P30542); ligand displacement, radioligand; 10 µM, cell membranes).
COc1cc2c(cc1OC)C(=O)N(Cc1cnc3c(c1)OCCN3C)C2 gave an inhibition of 1.71% (ache; enzyme activity, inhibitor; 1 µM).
With c1cc(CN2CCOCC2)cc(Nc2ncc(C3CC3)c(NCCc3c[nH]cn3)n2)c1 the remaining activity was 14% (STK17B; enzyme activity, inhibitor, radiometric; 1 µM).
With COc1ccc2[nH]cc(CCN3Cc4cc(OC)c(OC)cc4C3=O)c2c1 the inhibition was 3.28% (ache; enzyme activity, inhibitor; 1 µM).
CN1CCc2cc(Nc3ncc(C4CC4)c(NCCCNC(=O)C4CCC4)n3)ccc2C1 has a remaining activity of 4% (STK17B; enzyme activity, inhibitor, radiometric; 1 µM).
For COc1cc2c(cc1OC)C(=O)N(Cc1n[nH]c3ccccc13)C2, the inhibition was 5.12% (ache; enzyme activity, inhibitor; 1 µM).
With Cn1c2c(Cl)c(Cl)ccc2c2cn[nH]c(=O)c21 the ΔTm was -0.4 °C (STK32A; thermal stability, DSF; 10 µM).
COc1cc2c(cc1OC)C(=O)N(CC1CCN(Cc3ccsc3)CC1)C2 has an inhibition of 13.9% (ache; enzyme activity, inhibitor; 1 µM).
The remaining activity of CC(C)(C)c1nc2c(s1)c1nc(N)ncc1c1ccc(NS(=O)(=O)c3c(F)cccc3F)c(F)c12 is reported as 90% (Ribosomal protein S6 kinase beta-2 (RPS6KB2, Homo sapiens, UniProt Q9UBS0); enzyme activity, inhibitor, radiometric; 1 µM).
The remaining activity of O=C(NCCCNc1nc(Nc2cccc(NC(=O)N3CCCC3)c2)ncc1I)c1cccs1 is reported as 4% (STK17B; enzyme activity, inhibitor, radiometric; 1 µM).
With CCc1cc(/C(C)=N/OCc2ccc(C3CCCCC3)c(C(F)(F)F)c2)ccc1CN1CC(C(=O)O)C1 the Emax was 85% (S1PR1; calcium signal, agonist, fluorescence; HUVEC).
COc1nccc(CN2Cc3cc(OC)c(OC)cc3C2=O)n1 gave an inhibition of -0.39% (ache; enzyme activity, inhibitor; 1 µM).
NS(=O)(=O)c1ccc(CNc2nc(Nc3cccc(CN4CCOCC4)c3)ncc2C2CC2)cc1 has a remaining activity of 84% (STK17B; enzyme activity, inhibitor, radiometric; 1 µM).
With CCCCCCCOc1ccc(CCC(N)(CO)COP(=O)(O)O)cc1C(F)(F)F (stereo not shown) the Emax was 92% (S1PR1; calcium signal, agonist, fluorescence).
Cc1nn(CC(F)(F)F)cc1Nc1ncc(Br)c(NCc2ccc(S(N)(=O)=O)cc2)n1 has a remaining activity of 47% (STK17B; enzyme activity, inhibitor, radiometric; 1 µM).
COC(=O)C(C)Oc1ccc2c(C)cc(=O)oc2c1 (stereo not shown) has a remaining activity of 82.8% (Aldehyde dehydrogenase 1A1 (ALDH1A1, Homo sapiens, UniProt P00352, N121S); enzyme activity, inhibitor, absorbance; 10 µM).
Cc1ccc(C(=O)NCc2ccsc2)cc1C#Cc1cn(C(C)C)c2ncnc(N)c12 gave an activity vs control of 81% (MAP3K21; enzyme activity, inhibitor; 1 µM).
With CC/C=C\C/C=C\C/C=C\C/C=C\C/C=C\C/C=C\CCC(=O)O the Km was 6.7 µM (Polyunsaturated fatty acid lipoxygenase ALOX15 (ALOX15, Homo sapiens, UniProt P16050); enzyme activity, substrate, absorbance).
For Cc1nn(CC(F)(F)F)cc1Nc1ncc(C2CC2)c(NCCCNC(=O)C2CCC2)n1, the remaining activity was 13% (STK17B; enzyme activity, inhibitor, radiometric; 1 µM).
Cn1c2c(Cl)c(Cl)ccc2c2cc[nH]c(=O)c21 gave a ΔTm of -0.4 °C (STK32A; thermal stability, DSF; 10 µM).
With O=C(NCCCNc1nc(Nc2cccc(NC(=O)N3CCCC3)c2)ncc1C1CC1)C1CCC1 the remaining activity was 3% (STK17B; enzyme activity, inhibitor, radiometric; 1 µM).
COc1cc2c(cc1OC)C(=O)N(CC1CCN(Cc3ccccn3)CC1)C2 gave an inhibition of 8.01% (ache; enzyme activity, inhibitor; 1 µM).
